Experimental data as given in ChEMBL document CHEMBL1817567, “Design of benzimidazole- and benzoxazole-2-thione derivatives as inhibitors of bacterial hyaluronan lyase” (Eur J Med Chem, 2011).
Values after ≈ are worked out from the molar mass of the structure shown. Active and inactive are the calls of the source. No cut-off for these calls is given here.

Columns and labels:
[1] = target: T1, Hyaluronidase (Bos taurus) (UniProt Q8SQG8+Q5E985); assay: Inhibition of bovine testes hyaluronidase at 4200 uM after 30 mins at pH 5 by turbidimetric analysis; type: protein assay
[2] = target: T1, Hyaluronidase (Bos taurus); assay: Inhibition of bovine testes hyaluronidase at 100 uM after 30 mins at pH 5 by turbidimetric analysis; type: protein assay
[3] = Inhibition of Streptococcus agalactiae 4755 hyaluronidase at pH 7.4 after 3 hrs by turbidimetric analysis
Outline: (§1)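 Same turbidimetric hyaluronan-lyase assay at pH 7.4 (citrate–phosphate/NaCl): SagHyal4755 2.9 ng, hyaluronan (2 mg/ml stock), BSA, 3.8% DMSO final, 3 h at 37 °C. CTAB (2.5%, in 0.5 M NaOH) precipitation, 20 min at 25 °C, A600. Activity scaled between no-inhibitor and no-enzyme samples.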

[4] = target: T1, Hyaluronidase (Bos taurus); assay: Inhibition of bovine testes hyaluronidase at 130 uM after 30 mins at pH 5 by turbidimetric analysis; type: protein assay
Streptococcus agalactiae = assay: Inhibition of Streptococcus agalactiae 4755 hyaluronidase at 100 uM after 30 mins at pH 5.0 by turbidimetric analysis
Outline: (§2)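 SagHyal4755 (2.9 ng) with BSA and hyaluronan (2 mg/ml stock) in citrate–phosphate/NaCl buffer pH 5.0, 3.8% DMSO final, 30 min at 37 °C. Stopped by alkaline 2.5% CTAB, then 20 min at 25 °C. Residual-substrate turbidity read at 600 nm; no-inhibitor sample = 100%, no-enzyme sample = 0% activity. Enzyme-free compound controls were run.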

[5] = target: T1, Hyaluronidase (Bos taurus); assay: Inhibition of bovine testes hyaluronidase at 63 uM after 30 mins at pH 5 by turbidimetric analysis; type: protein assay
[6] = target: T1, Hyaluronidase (Bos taurus); assay: Inhibition of bovine testes hyaluronidase at 80 uM after 30 mins at pH 5 by turbidimetric analysis; type: protein assay
[7] = target: T1, Hyaluronidase (Bos taurus); assay: Inhibition of bovine testes hyaluronidase at 190 uM after 30 mins at pH 5 by turbidimetric analysis; type: protein assay
[8] = target: T1, Hyaluronidase (Bos taurus); assay: Inhibition of bovine testes hyaluronidase at 3800 uM after 30 mins at pH 5 by turbidimetric analysis; type: protein assay
[9] = target: T1, Hyaluronidase (Bos taurus); assay: Inhibition of bovine testes hyaluronidase at 49 uM after 30 mins at pH 5 by turbidimetric analysis; type: protein assay
[10] = target: T1, Hyaluronidase (Bos taurus); assay: Inhibition of bovine testes hyaluronidase at 200 uM after 30 mins at pH 5 by turbidimetric analysis; type: protein assay
[11] = target: T1, Hyaluronidase (Bos taurus); assay: Inhibition of bovine testes hyaluronidase at 180 uM after 30 mins at pH 5 by turbidimetric analysis; type: protein assay
[12] = target: T1, Hyaluronidase (Bos taurus); assay: Inhibition of bovine testes hyaluronidase at 400 uM after 30 mins at pH 5 by turbidimetric analysis; type: protein assay
[13] = Aqueous solubility of the compound in water; type: physicochemical
Outline: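 Turbidity at 600 nm of test compound in DMSO added to citrate–phosphate buffer (pH 5 and pH 7.4), water and BSA (0.2 mg/ml stock), at various concentrations, read against a water reference. Enzyme testing used only concentrations showing no turbidity.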

[14] = target: T1, Hyaluronidase (Bos taurus); assay: Inhibition of bovine testes hyaluronidase at 150 uM after 30 mins at pH 5 by turbidimetric analysis; type: protein assay
[15] = target: T1, Hyaluronidase (Bos taurus); assay: Inhibition of bovine testes hyaluronidase at 380 uM after 30 mins at pH 5 by turbidimetric analysis; type: protein assay
[16] = target: T1, Hyaluronidase (Bos taurus); assay: Inhibition of bovine testes hyaluronidase at 2000 uM after 30 mins at pH 5 by turbidimetric analysis; type: protein assay
[17] = target: T1, Hyaluronidase (Bos taurus); assay: Inhibition of bovine testes hyaluronidase at 170 uM after 30 mins at pH 5 by turbidimetric analysis; type: protein assay
[18] = target: T1, Hyaluronidase (Bos taurus); assay: Inhibition of bovine testes hyaluronidase at 460 uM after 30 mins at pH 5 by turbidimetric analysis; type: protein assay
[19] = Inhibition of Streptococcus agalactiae 4755 hyaluronidase at pH 7.4; outline: as §1
[20] = Inhibition of Streptococcus agalactiae 4755 hyaluronidase at pH 5.0 after 30 mins by turbidimetric analysis; outline: as §2

Compound	inhibition [1]	inhibition [2]	IC50 [3] [µM]	inhibition [4]	inhibition [5]	inhibition [6]	inhibition [7]	inhibition [8]	inhibition [9]	inhibition [10]	inhibition [11]	inhibition [12]	inhibition [14]	inhibition [15]	inhibition [16]	inhibition [17]	inhibition [18]	IC50 [19] [µM]	IC50 [20] [µM]	further results
O=C(OCc1ccccc1)n1c(=S)oc2ccccc21	inactive	inactive	556	inactive	inactive	inactive	inactive	inactive	inactive	inactive	inactive	inactive	inactive	inactive	inactive	inactive	inactive			inhibition (Streptococcus agalactiae): inactive; solubility [13]: 100 µM (≈ 28.5 µg/mL)
O=C(CCc1ccccc1)n1c(=S)[nH]c2ccccc21	inactive	inactive	29	inactive	inactive	inactive	inactive	inactive	inactive	inactive	inactive	inactive	inactive	inactive	inactive	inactive	inactive			inhibition (Streptococcus agalactiae): 5%; solubility [13]: 100 µM (≈ 28.2 µg/mL)
CCCCCn1c(-c2ccc(O)cc2)c(C)c2cc(O)ccc21																		36		
Sc1nc2ccccc2[nH]1 [2-MERCAPTOBENZIMIDAZOLE]	inactive	inactive	1860	inactive	inactive	inactive	inactive	inactive	inactive	inactive	inactive	inactive	inactive	inactive	inactive	inactive	inactive		1150	
O=C1O[C@H]([C@@H](O)CO)C(O)=C1O [ASCORBIC ACID]	inactive	inactive		inactive	inactive	inactive	inactive	inactive	inactive	inactive	inactive	inactive	inactive	inactive	inactive	inactive	inactive		6100	
O=C(COc1ccccc1)n1c(=S)oc2ccccc21	inactive	inactive	62	inactive	inactive	inactive	inactive	inactive	inactive	inactive	inactive	inactive	inactive	inactive	inactive	inactive	inactive		213	
O=C(CCC1CCCCC1)n1c(=S)oc2ccccc21	inactive	inactive	20	inactive	inactive	inactive	inactive	inactive	inactive	inactive	inactive	inactive	inactive	inactive	inactive	inactive	inactive		227	
O=C(CCc1ccccc1)n1c(=S)oc2ccccc21	inactive	inactive	24	inactive	inactive	inactive	inactive	inactive	inactive	inactive	inactive	inactive	inactive	inactive	inactive	inactive	inactive		15	
O=C(CCCc1ccccc1)n1c(=S)oc2ccccc21	inactive	inactive	19	inactive	inactive	inactive	inactive	inactive	inactive	inactive	inactive	inactive	inactive	inactive	inactive	inactive	inactive			inhibition (Streptococcus agalactiae): 47%; solubility [13]: 100 µM (≈ 29.7 µg/mL)
CC(=O)n1c(=S)n(C(C)=O)c2ccccc21	inactive	inactive	5	inactive	inactive	inactive	inactive	inactive	inactive	inactive	inactive	inactive	inactive	inactive	inactive	inactive	inactive	5	160	
Cc1c(-c2ccc(O)cc2)[nH]c2ccc(O)cc12																		280		
CCC(=O)n1c(=S)oc2ccccc21	inactive	inactive	48	inactive	inactive	inactive	inactive	inactive	inactive	inactive	inactive	inactive	inactive	inactive	inactive	inactive	inactive		128	
Cc1c(-c2ccc(O)cc2)n(C)c2ccc(O)cc12																		220		
CCCn1c(-c2ccc(O)cc2)c(C)c2cc(O)ccc21																		160		
O=C(Cc1ccccc1)n1c(=S)oc2ccccc21	inactive	inactive	69	inactive	inactive	inactive	inactive	inactive	inactive	inactive	inactive	inactive	inactive	inactive	inactive	inactive	inactive		260	
CC(=O)n1c(=S)oc2ccccc21	inactive	inactive	42	inactive	inactive	inactive	inactive	inactive	inactive	inactive	inactive	inactive	inactive	inactive	inactive	inactive	inactive		125	
CCCCCCCn1c(-c2ccc(O)cc2)c(C)c2cc(O)ccc21																		12		
